Experimental findings from ChEMBL document CHEMBL1132218, “3-Amino-5-phenoxythiophenes: syntheses and structure-function studies of a novel class of inhibitors of cellular L-triiodothyronine uptake” (J Med Chem, 1999) are described below.

SMILES strings stand for the structures.

Data set [1] is described as follows: Partition coefficient (logP). Format: physicochemical. To be noted: octanol/water. The gist of the method: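 Octanol–water partition coefficient calculated computationally, not measured experimentally.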
The subject of the next data set is HepG2. The data set is described as follows: Compound was tested for inhibition of L-T3 (triiodothyronine) uptake in human HepG2 hepatoma cells at 10e-5 M. The format is functional. The gist of the method:
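HepG2 cells kept in DMEM with 10% FCS at 37 °C, grown to confluence (2×10⁶ cells/well), then serum-free overnight. Incubated 2 min at 37 °C in DMEM with 10^-11 M [¹²⁵I]-L-T₃; solvent-matched controls; nondisplaceable uptake from duplicates with 10^-5 M unlabeled L-T₃. Five PBS (pH 7.4) washes at room temperature, 0.1 M NaOH harvest, cell-associated radioactivity counted.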

Turning to `COC(=O)c1sc(Oc2ccccc2)c(C#N)c1N`, the logP in data set [1] came to 3.66. For the same molecule, in the data set with HepG2, the inhibition at 10 µM worked out at 41%.

On to `COC(=O)c1sc(Oc2cccc(C)c2)c(C#N)c1N`, for which the log partition coefficient (logP) in data set [1] came out at 4.16. Also, testing at 10 µM with HepG2 gave an inhibition of 19%.

As to `N#Cc1c(Oc2ccccc2)sc(C(N)=O)c1N`, the lipophilicity (logP) in data set [1] turned out to be 2.19. This molecule also showed an inhibition at 10 µM in the data set with HepG2 of 14%.

Molecule `Cc1cccc(Oc2sc(C#N)c(N)c2C#N)c1` showed a logP in data set [1] of 3.04. Moreover, the inhibition at 10 µM in the data set on HepG2 was 26%.

Regarding `N#Cc1c(Oc2ccccc2)sc(C(=O)c2ccc([N+](=O)[O-])cc2)c1N`, in data set [1], the logP is 4.53. Besides, in the data set with HepG2, the inhibition at 10 µM is 18%.

In the case of `COC(=O)c1sc(Oc2cccc(C)c2)c(C(N)=O)c1N`, the logP in data set [1] came to 3.61. For the same molecule, the inhibition at 10 µM in the data set with HepG2 came out at 40%.

Take `N#Cc1c(Oc2ccccc2)sc(C(=O)c2ccccc2)c1N`: the lipophilicity (logP) in data set [1] stood at 4.75. Besides, testing at 10 µM in the data set with HepG2 gave an inhibition of 61%.

`NC(=O)c1c(Oc2ccccc2)sc(C(=O)c2ccccc2)c1N` showed a logP in data set [1] of 3.6. In the data set on HepG2, the inhibition at 10 µM turned out to be 60%.

Turning to `N#Cc1sc(Oc2ccccc2)c(C#N)c1N`, in data set [1], the logP was found to be 2.54. For the same molecule, the inhibition at 10 µM in the data set on HepG2 was found to be 21%.

In turn, `COC(=O)c1sc(Oc2ccccc2)c(C(N)=O)c1N` had a log partition coefficient (logP) in data set [1] of 3.11. For the same molecule, in the data set with HepG2, the inhibition at 10 µM came out at 26%.

In the case of `Cc1cccc(Oc2sc(C(=O)c3ccc([N+](=O)[O-])cc3)c(N)c2C#N)c1`, in data set [1], the logP is 5.03. In the data set on HepG2, this molecule gave an inhibition at 10 µM of 16%.

For `Cc1cccc(Oc2sc(C(=O)c3ccccc3)c(N)c2C#N)c1`, the logP in data set [1] turned out to be 5.25. Moreover, the inhibition at 10 µM in the data set on HepG2 is 57%.

The molecule `Cc1cccc(Oc2sc(C(N)=O)c(N)c2C#N)c1` displayed a logP in data set [1] of 2.69. The inhibition at 10 µM with HepG2 is 23%.

The term logP denotes a log measure of how a compound divides between an organic and an aqueous phase. A higher logP goes with higher lipophilicity. For orientation: inhibition means the percentage by which the read-out fell short of the control. A low value points to a response near the control.
